Assay results: ChEMBL document CHEMBL2057147, “Synthesis and in vitro antitumor activity of novel scopoletin derivatives” (Bioorg Med Chem Lett, 2012)
Active and inactive are the calls of the source. The calls are words filed in the database; no cut-off is given here.

How the values were obtained:
[1] = system: MCF7; assay: Antiproliferative activity against human MCF7 cells after 72 hrs by crystal violet staining method; format: functional, cell-based; conditions: for IC50: MCF7, 72 h
Outline: (§1)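 Cells seeded at a known number in 96-well plates and exposed to increasing compound concentrations for 72 h; IC50 taken from the concentration–growth-inhibition data.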

[2] = system: MDA-MB-231; assay: Antiproliferative activity against human MDA-MB-231 cells after 72 hrs by crystal violet staining method; format: functional, cell-based; conditions: for IC50: MDA-MB-231, 72 h; outline: as §1
[3] = system: HT-29; assay: Antiproliferative activity against human HT-29 cells after 72 hrs by crystal violet staining method; format: functional, cell-based; conditions: for IC50: HT-29, 72 h; outline: as §1
[4] = system: MCF7; assay: Cytostatic activity against human MCF7 cells at 20 uM after 72 hrs by crystal violet staining method relative to control; format: functional
Outline: (§2)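 Single-concentration growth inhibition in MCF-7 and MDA-MB 231 cells at 10 and 20 µM after 72 h, given as corrected treated/control percentage (T/C_corr %).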

[5] = system: MDA-MB-231; assay: Cytostatic activity against human MDA-MB-231 cells at 20 uM after 72 hrs by crystal violet staining method relative to control; format: functional; outline: as §2
[6] = system: MCF7; assay: Ratio of scopoletin IC50 to compound IC50 for human MCF7 cells; format: functional
[7] = system: MDA-MB-231; assay: Ratio of scopoletin IC50 to compound IC50 for human MDA-MB-231 cells; format: functional
[8] = system: HT-29; assay: Ratio of scopoletin IC50 to compound IC50 for human HT-29 cells; format: functional
[9] = system: MCF7; assay: Antiproliferative activity against human MCF7 cells at 1.25 to 20 uM up to 144 hrs by crystal violet staining method; format: functional, cell-based
Outline: (§3)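 Time course at 1.25, 2.5, 5, 10 and 20 µM, with growth inhibition read as corrected treated/control percentage (T/C_corr %) at several incubation times over about 140 h.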

[10] = system: HT-29; assay: Antiproliferative activity against human HT-29 cells at 1.25 to 20 uM up to 144 hrs by crystal violet staining method; format: functional, cell-based; outline: as §3
[11] = system: MDA-MB-231; assay: Induction of apoptosis in human MDA-MB-231 cells assessed as caspase3 activation at 10 uM after 24 hrs by fluorescence detection assay; format: functional, cell-based
[12] = system: U2OS; assay: Induction of apoptosis in human U2OS cells assessed as caspase3 activation at 10 uM after 24 hrs by fluorescence detection assay; format: functional, cell-based
[13] = system: MCF7; assay: Antiproliferative activity against human MCF7 cells at 20 uM after 72 hrs by crystal violet staining method relative to control; format: functional; outline: as §2
[14] = system: MDA-MB-231; assay: Antiproliferative activity against human MDA-MB-231 cells at 20 uM after 72 hrs by crystal violet staining method relative to control; format: functional; outline: as §2
[15] = system: MCF7; assay: Cytocidal activity against human MCF7 cells at 20 uM after 72 hrs by crystal violet staining method relative to control; format: functional; outline: as §2
[16] = system: MDA-MB-231; assay: Cytocidal activity against human MDA-MB-231 cells at 20 uM after 72 hrs by crystal violet staining method relative to control; format: functional; outline: as §2
[17] = system: MCF7; assay: Cytocidal activity against human MCF7 cells at 10 uM after 72 hrs by crystal violet staining method; format: functional, cell-based; outline: as §2
[18] = system: MDA-MB-231; assay: Cytocidal activity against human MDA-MB-231 cells at 10 uM after 72 hrs by crystal violet staining method; format: functional, cell-based; outline: as §2

COc1cc2cc(NC(C)=O)c(=O)oc2cc1OCC(=O)Nc1ccc(Cl)cc1 was tested, and the Activity [1] was “Active”, the Activity [2] was “Active” and the Activity [3] was “Active”.
COc1cc2cc(NC(C)=O)c(=O)oc2cc1OCC(=O)Nc1ccc(C(C)(C)C)cc1 was tested, and the T/C [4] was 0%, the T/C [5] was 0% and the IC50 [1] was 3.9 µM. The IC50 [2] was 4.5 µM, the IC50 [3] was 4.3 µM and the “Ratio IC50” value [6] was 12. For the same compound, the “Ratio IC50” value [7] was 12, the “Ratio IC50” value [8] was 12 and the Activity [9] was “Active”. For the same compound, the Activity [10] was “Active”, the Activity [11] was “inactive” and the Activity [12] was “inactive”.
COc1cc2ccc(=O)oc2cc1OCC(=O)Nc1ccc(Cl)cc1 was tested, and the T/C [13] was less than 50%, the T/C [14] was less than 50% and the IC50 [1] was 19.5 µM. For the same compound, the IC50 [2] was 19.3 µM and the IC50 [3] was 18.1 µM.
In the case of COc1cc2ccc(=O)oc2cc1OCC(=O)Nc1ccc(C(C)(C)C)cc1, the T/C [15] is reported as less than 0%, the T/C [16] is reported as less than 0% and the IC50 [1] is reported as 10.1 µM. The IC50 [2] was 8.1 µM and the IC50 [3] was 19.6 µM.
COc1cc2ccc(=O)oc2cc1OCC(=O)Nc1ccc(F)c(Cl)c1 was tested, and the T/C [13] was less than 50%, the T/C [14] was less than 50% and the Activity [17] was “Active”. The Activity [18] was “Active”, the IC50 [1] was 6.5 µM and the IC50 [2] was 6.3 µM. The IC50 [3] was 7.6 µM, the “Ratio IC50” value [6] was 12 and the “Ratio IC50” value [7] was 12. For the same compound, the “Ratio IC50” value [8] was 12.
Work on COc1ccc(NC(=O)COc2cc3oc(=O)c(NC(C)=O)cc3cc2OC)cc1OC yielded a T/C [13] of less than 50%, a T/C [14] of less than 50% and an IC50 [1] of 14.9 µM. The IC50 [2] was 8.4 µM and the IC50 [3] was greater than 20 µM.
O=c1[nH]cc(F)c(=O)[nH]1 [FLUOROURACIL] showed an IC50 [1] of 4.7 µM.
For COc1cc2cc(NC(C)=O)c(=O)oc2cc1OCC(=O)Nc1ccc(F)cc1, the Activity [1] was “Active”, the Activity [2] was “Active” and the Activity [3] was “Active”.
COc1cc2ccc(=O)oc2cc1O [SCOPOLETIN] showed an IC50 [1] greater than 100 µM, an IC50 [2] greater than 100 µM and an IC50 [3] greater than 100 µM.
COc1cc2cc(NC(C)=O)c(=O)oc2cc1OCC(=O)Nc1ccc(C)cc1 showed a T/C [13] of less than 50%, a T/C [14] of less than 50% and an IC50 [1] of 19 µM. For the same compound, the IC50 [2] was 13.9 µM and the IC50 [3] was greater than 20 µM.
Compound COc1ccccc1NC(=O)COc1cc2oc(=O)c(NC(C)=O)cc2cc1OC has a T/C [13] of less than 50%, a T/C [14] of less than 50% and an IC50 [1] of 17.9 µM. It also gave an IC50 [2] of 14.7 µM and an IC50 [3] of 19.1 µM.
In the case of COc1cc2cc(NC(C)=O)c(=O)oc2cc1OCC(=O)Nc1cccc(C(C)=O)c1, the Activity [1] is reported as “Active”, the Activity [2] is reported as “Active” and the Activity [3] is reported as “Active”.
